Experimental data reported in ChEMBL document CHEMBL1156577, “Moromycins A and B, isolation and structure elucidation of C-glycosylangucycline-type antibiotics from Streptomyces sp. KY002” (2008).
≈ marks a conversion by molar mass, not a printed value.

What was measured:
NCI-H460 = test: Cytotoxicity against human H460 cells after 48 hrs by SRB assay; format: functional; conditions: NCI-H460, 48 h; for CC50: read-out: LC50 (the source's name)
How it was run: (§1)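 In vitro: human lung H-460 and human breast MCF-7 cell lines exposed to drugs for 48 h. Growth read by sulforhodamine B (SRB) staining.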

MCF7 = test: Cytotoxicity against human MCF7 cells after 48 hrs by SRB assay; format: functional; conditions: MCF7, 48 h; for CC50: read-out: LC50 (the source's name); how it was run: as §1
L1210 = test: Cytotoxicity against cultured mouse L1210 cells

For `C[C@@H]1O[C@H]2O[C@@H]3[C@@H](C)O[C@@H](c4ccc5c(c4O)C(=O)c4ccc6c(c4C5=O)C(=O)C[C@](C)(O)C6)C[C@H]3O[C@H]2CC1=O` [MOROMYCIN B], which GI50 (NCI-H460) is on record?
Its GI50 is 4.1 µM.

What about the TGI (NCI-H460) of the same compound?
Its TGI is 14.1 µM.

And the CC50 (NCI-H460)?
Its CC50 is 52.3 µM.

And the GI50 (MCF7)?
The GI50 was 5.6 µM.

And the TGI (MCF7)?
The TGI was 9.2 µM.

And the CC50 (MCF7)?
Its CC50 is 16.3 µM.

How did the ID50 (L1210) turn out when `CC[C@@]1(O)C[C@H](O[C@H]2C[C@H](N(C)C)[C@H](O[C@H]3C[C@@H]4O[C@H]5CC(=O)[C@@H](C)O[C@H]5O[C@@H]4[C@H](C)O3)[C@H](C)O2)c2c(cc3c(c2O)C(=O)c2c(O)cccc2C3=O)[C@H]1C(=O)OC` [ACLACINOMYCIN B] was run?
Its ID50 is 0.24 µg/mL (≈ 0.296 µM).

`C[C@@H]1O[C@@H](O[C@H]2CC[C@H](O[C@@]3(C)CC(=O)[C@]4(O)C5=C(C=C[C@]4(O)C3)C(=O)c3c(ccc([C@H]4C[C@H]6O[C@H]7CC(=O)[C@H](C)O[C@H]7O[C@@H]6[C@@H](C)O4)c3O)C5=O)O[C@H]2C)C=CC1=O` [SAQUAYAMYCIN B] was tested. Which GI50 (NCI-H460) did it give?
Its GI50 is 12.2 µM.

What about the TGI (NCI-H460) of the same compound?
Its TGI is 26.5 µM.

And the CC50 (NCI-H460)?
The CC50 was 34.3 µM.

And the GI50 (MCF7)?
The GI50 was 15.2 µM.

What about the TGI (MCF7) of the same compound?
The TGI was 21.3 µM.

What about the CC50 (MCF7) of the same compound?
Its CC50 is 28.1 µM.

How did the GI50 (NCI-H460) turn out when `C[C@@H]1O[C@@H](O[C@H]2CC[C@H](O[C@@]3(C)CC(=O)c4c(ccc5c4C(=O)c4ccc([C@H]6C[C@H]7O[C@H]8CC(=O)[C@H](C)O[C@H]8O[C@@H]7[C@@H](C)O6)c(O)c4C5=O)C3)O[C@H]2C)C=CC1=O` [MOROMYCIN A] was run?
Its GI50 is 18.7 µM.

And the TGI (NCI-H460)?
Its TGI is 51.2 µM.

What about the CC50 (NCI-H460) of the same compound?
Its CC50 is 69.1 µM.

And the GI50 (MCF7)?
The GI50 was 25.1 µM.

And the TGI (MCF7)?
Its TGI is 38.9 µM.

And the CC50 (MCF7)?
Its CC50 is 55 µM.

`CC[C@@]1(O)C[C@H](O[C@H]2C[C@H](N(C)C)[C@H](O[C@H]3C[C@H](O)[C@H](O[C@H]4CCC(=O)[C@H](C)O4)[C@H](C)O3)[C@H](C)O2)c2c(cc3c(c2O)C(=O)c2c(O)cccc2C3=O)[C@H]1C(=O)OC` [ACLARUBICIN] was tested. Which ID50 (L1210) did it give?
The ID50 was 0.12 µg/mL (≈ 0.148 µM).
